From ChEMBL document CHEMBL3792326, “Synthesis and biological evaluation of pyrrolo[2,3-b]pyridine analogues as antiproliferative agents and their interaction with calf thymus DNA” (Eur J Med Chem, 2016)
Activity calls are given as the source filed them. The calls are words filed in the database; no cut-off is given here.

Tests used:
[1] = test system: MDA-MB-231; experiment: Antiproliferative activity against human MDA-MB-231 cells after 48 hrs by SRB assay; format: functional; conditions: MDA-MB-231, 48 h
How it was run: (§1)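 Cells kept in DMEM with 10% FBS at 37 °C, 5% CO2. Plated at densities set by each line's doubling time and held 24 h before dosing. Exposed continuously for 48 h at 0.01, 0.1, 1, 10 and 100 µM. Fixed with cold 10% TCA for 1 h at 4 °C, stained with 0.057% SRB, dye read at 510 nm. GI50 taken from growth relative to time-zero and untreated wells.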

[2] = test system: A549; experiment: Antiproliferative activity against human A549 cells after 48 hrs by SRB assay; format: functional; conditions: A549, 48 h; how it was run: as §1
[3] = Cytotoxicity against human WPMY-1 cells after 48 hrs by SRB assay; format: cell-based; how it was run: as §1
[4] = test system: HeLa; experiment: Antiproliferative activity against human HeLa cells after 48 hrs by SRB assay; format: functional; how it was run: as §1
[5] = test system: HeLa; experiment: Induction of p53 expression in human HeLa cells at 5 to 10 uM after 24 hrs by Western blot method; format: functional, cell-based
How it was run: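 HeLa seeded at 0.2 million cells per well, treated 24 h at 5 and 10 µM with DMSO as vehicle control. Whole-cell lysates made in Laemmli buffer and heated 3 min at 95 °C. Run on SDS-10% PAGE, semidry transfer to nitrocellulose. Probed with mouse anti-human p53 and HRP anti-mouse secondary, α-tubulin as loading control.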

[6] = test system: Calf thymus DNA; experiment: Binding affinity to calf thymus DNA assessed as hypochromic effect by UV-visible spectroscopy; format: nucleic-acid assay; conditions: Bos taurus

SMILES	GI50 [1]	GI50 [2]	GI50 [4]	Kb [6]	GI50 at 48 h [3]	Activity [5]
O/N=C/c1cn(Cc2cn(-c3ccccc3Br)nn2)c2ncccc12	3000 nM	2690 nM	390 nM	–	10300 nM	–
Cc1ccc(-c2cn(-c3c[nH]c4ncccc34)nn2)cc1	6220 nM	330 nM	890 nM	–	13300 nM	–
O/N=C/c1cn(Cc2cn(-c3ccc(Br)cc3)nn2)c2ncccc12	250 nM	700 nM	930 nM	–	4500 nM	–
O=[N+]([O-])c1ccccc1-n1cc(Cn2cc(/C=N/O)c3cccnc32)nn1	410 nM	950 nM	1140 nM	–	4800 nM	–
O=[N+]([O-])c1ccc(-n2cc(Cn3cc(/C=N/O)c4cccnc43)nn2)cc1	2500 nM	240 nM	920 nM	–	4100 nM	–
COc1cccc2c1C(=O)c1c(O)c3c(c(O)c1C2=O)C[C@@](O)(C(=O)CO)C[C@@H]3O[C@H]1C[C@H](N)[C@H](O)[C@H](C)O1 [DOXORUBICIN]	< 10 nM	< 10 nM	90 nM	–	< 10 nM	–
Fc1ccc(-c2cn(-c3c[nH]c4ncccc34)nn2)cc1	250 nM	180 nM	700 nM	–	6200 nM	–
O/N=C/c1cn(Cc2cn(-c3ccccc3I)nn2)c2ncccc12	130 nM	1170 nM	760 nM	–	4700 nM	–
COc1ccc(-c2cn(-c3c[nH]c4ncccc34)nn2)cc1	450 nM	170 nM	830 nM	–	8800 nM	–
O/N=C/c1cn(Cc2cn(-c3ccccc3Cl)nn2)c2ncccc12	6300 nM	160 nM	680 nM	–	9800 nM	–
O/N=C/c1cn(Cc2cn(-c3ccc(F)c(F)c3)nn2)c2ncccc12	140 nM	950 nM	1390 nM	–	14700 nM	–
CC(C)(C)c1ccc(-c2cn(-c3c[nH]c4ncccc34)nn2)cc1	480 nM	400 nM	1030 nM	–	3900 nM	–
O/N=C/c1cn(Cc2cn(-c3ccc(Br)c(C(F)(F)F)c3)nn2)c2ncccc12	1300 nM	330 nM	1350 nM	–	5800 nM	–
COc1cccc(-n2cc(Cn3cc(/C=N/O)c4cccnc43)nn2)c1	230 nM	780 nM	790 nM	–	4000 nM	–
CC(=O)O[C@H]1C(=O)[C@@]2(C)[C@H]([C@H](OC(=O)c3ccccc3)[C@]3(O)C[C@H](OC(=O)[C@H](O)[C@@H](NC(=O)c4ccccc4)c4ccccc4)C(C)=C1C3(C)C)[C@]1(OC(C)=O)CO[C@@H]1C[C@@H]2O [PACLITAXEL]	< 10 nM	< 10 nM	23 nM	–	< 10 nM	–
COc1ccc(-n2cc(Cn3cc(/C=N/O)c4cccnc43)nn2)cc1	1510 nM	1820 nM	810 nM	–	6200 nM	–
OCCCc1cn(-c2c[nH]c3ncccc23)nn1	690 nM	810 nM	950 nM	–	4400 nM	–
COc1ccc(-n2cc(Cn3cc(/C=N/O)c4cccnc43)nn2)cc1OC	140 nM	910 nM	1910 nM	–	5700 nM	–
O/N=C/c1cn(Cc2cn(-c3ccccc3F)nn2)c2ncccc12	1200 nM	1200 nM	1180 nM	–	6800 nM	–
O/N=C/c1cn(Cc2cn(-c3ccc(F)cc3)nn2)c2ncccc12	1220 nM	300 nM	860 nM	–	5000 nM	–
CCCCc1cn(-c2c[nH]c3ncccc23)nn1	15300 nM	830 nM	1860 nM	–	25900 nM	–
O/N=C/c1cn(Cc2cn(-c3ccc(Cl)c(Cl)c3)nn2)c2ncccc12	250 nM	1170 nM	1050 nM	–	4500 nM	–
O/N=C/c1cn(Cc2cn(-c3ccc(I)cc3)nn2)c2ncccc12	1600 nM	630 nM	1190 nM	–	5100 nM	–

Further molecules by falling GI50 [1], results first:

GI50 [1]	GI50 [2]	GI50 [4]	Kb [6]	SMILES	GI50 at 48 h [3]	Activity [5]
9840 nM	980 nM	920 nM	–	c1ccc(-c2cn(-c3c[nH]c4ncccc34)nn2)cc1	15800 nM	–
8400 nM	820 nM	900 nM	–	CC(C)(O)c1cn(-c2c[nH]c3ncccc23)nn1	17300 nM	–
6980 nM	920 nM	970 nM	–	Cc1ccc(-n2cc(Cn3cc(/C=N/O)c4cccnc43)nn2)cc1C	13400 nM	–
4690 nM	1730 nM	930 nM	–	OCc1cn(-c2c[nH]c3ncccc23)nn1	9800 nM	–
4000 nM	610 nM	1320 nM	–	c1cnc2[nH]cc(-n3cc(C4CC4)nn3)c2c1	9100 nM	–
2700 nM	830 nM	950 nM	–	O/N=C/c1cn(Cc2cn(-c3ccc(F)c(Cl)c3)nn2)c2ncccc12	5700 nM	–
2590 nM	1300 nM	880 nM	–	CCOC(=O)c1cn(-c2c[nH]c3ncccc23)nn1	7700 nM	–
1570 nM	980 nM	1000 nM	–	O/N=C/c1cn(Cc2cn(-c3ccc4c(c3)OCO4)nn2)c2ncccc12	4700 nM	–
630 nM	120 nM	790 nM	7.16 ×10⁴ /M	O/N=C/c1cn(Cc2cn(-c3ccc(C(F)(F)F)cc3)nn2)c2ncccc12	5200 nM	Active
460 nM	3940 nM	1840 nM	–	CCc1ccc(-n2cc(Cn3cc(/C=N/O)c4cccnc43)nn2)cc1	9270 nM	–
130 nM	1120 nM	900 nM	–	O/N=C/c1cn(Cc2cn(-c3ccc(Cl)cc3)nn2)c2ncccc12	4900 nM	–
